Assay type in all cases: functional
The subject of assay [1] is Radical scavenging activity. Description: Antioxidant activity assessed as DPPH free radical scavenging activity at 500 ug by spectrophotometer. In short, it runs like this:
(§1)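 DPPH radical scavenging measured spectrophotometrically by Blois's method at 50, 500 and 1000 µg. Absorbance read at 517 nm. Percent scavenging is the absorbance decrease at 517 nm relative to the absorbance of DPPH solution without test compound. L-ascorbic acid as standard.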
Background: Loss of DPPH colour is used to gauge radical scavenging.

Another assay deals with Macrophomina phaseolina. Description: Antifungal activity against Macrophomina phaseolina. The gist of the method: (§2)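 Agar diffusion assay in duplicate against the plant fungal pathogens; read-out as minimum inhibitory concentration (MIC); carbendazim as reference control.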
The test system of assay [2] is Staphylococcus aureus. Description: Antimicrobial activity against Staphylococcus aureus at 25 ug/ml by agar diffusion assay. In short, it runs like this: (§3)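 Agar diffusion assay in duplicate against the human bacterial pathogens; tetracycline as reference control.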
The test system of assay [3] is Staphylococcus aureus. Description: Antimicrobial activity against Staphylococcus aureus at 75 ug/ml by agar diffusion assay. In short, it runs like this: as §3
A general note: A growth-free zone around the sample is the usual read-out of agar diffusion tests.

Assay [4] concerns Bacillus subtilis. Description: Antimicrobial activity against Bacillus subtilis at 100 ug/ml by agar diffusion assay. In short, it runs like this:
as §3

Assay [5] relates to Staphylococcus aureus. Description: Antimicrobial activity against Staphylococcus aureus at 100 ug/ml by agar diffusion assay. The gist of the method: as §3
Assay [6] relates to Klebsiella pneumoniae. Description: Antimicrobial activity against Klebsiella pneumoniae at 75 ug/ml by agar diffusion assay. In short, it runs like this: as §3
Assay [7] relates to Bacillus subtilis. Description: Antimicrobial activity against Bacillus subtilis at 50 ug/ml by agar diffusion assay. In short, it runs like this: as §3
Assay [8] concerns Klebsiella pneumoniae. Description: Antimicrobial activity against Klebsiella pneumoniae at 25 ug/ml by agar diffusion assay. In short, it runs like this:
as §3

The test system of the next assay is Fusarium oxysporum. Description: Antifungal activity against Fusarium oxysporum. The gist of the method: as §2
For assay [9], the system named is Pseudomonas aeruginosa. Description: Antimicrobial activity against Pseudomonas aeruginosa at 50 ug/ml by agar diffusion assay. The gist of the method:
as §3

In assay [10] the test system is Bacillus subtilis. Description: Antimicrobial activity against Bacillus subtilis at 25 ug/ml by agar diffusion assay. In short, it runs like this:
as §3

The test system of assay [11] is Radical scavenging activity. Description: Antioxidant activity assessed as DPPH free radical scavenging activity at 50 ug by spectrophotometer. The gist of the method:
as §1

Assay [12] deals with Radical scavenging activity. Description: Antioxidant activity assessed as DPPH free radical scavenging activity at 1000 ug by spectrophotometer. The gist of the method:
as §1

Assay [13] relates to Pseudomonas aeruginosa. Description: Antimicrobial activity against Pseudomonas aeruginosa at 100 ug/ml by agar diffusion assay. The gist of the method: as §3
Assay [14] deals with Klebsiella pneumoniae. Description: Antimicrobial activity against Klebsiella pneumoniae at 100 ug/ml by agar diffusion assay. In short, it runs like this:
as §3

Assay [15] deals with Bacillus subtilis. Description: Antimicrobial activity against Bacillus subtilis at 75 ug/ml by agar diffusion assay. In short, it runs like this: as §3
For assay [16], the system named is Klebsiella pneumoniae. Description: Antimicrobial activity against Klebsiella pneumoniae at 50 ug/ml by agar diffusion assay. The gist of the method:
as §3

The test system of assay [17] is Pseudomonas aeruginosa. Description: Antimicrobial activity against Pseudomonas aeruginosa at 25 ug/ml by agar diffusion assay. In short, it runs like this: as §3
Assay [18] concerns Pseudomonas aeruginosa. Description: Antimicrobial activity against Pseudomonas aeruginosa at 75 ug/ml by agar diffusion assay. The gist of the method:
as §3

Assay [19] has as its system Staphylococcus aureus. Description: Antimicrobial activity against Staphylococcus aureus at 50 ug/ml by agar diffusion assay. The gist of the method: as §3

Converted amounts (≈) assume the structure as drawn.

The results in this text go back to ChEMBL document CHEMBL1944603, “An efficient synthesis of highly functionalized novel chromeno[4,3-b]pyrroles and indolizino[6,7-b]indoles as potent antimicrobial and antioxidant agents” (2012).

A word on the MIC: it is the lowest concentration found to suppress growth. Higher therefore signals a less susceptible organism. `COC(=O)[C@]12Cc3c([nH]c4ccccc34)[C@@H](c3ccccc3)N1[C@@H]1c3c(ccc4ccccc34)OC[C@@H]1C2`: the Activity came out at 33% in [1], 17% in [11] and 69% in [12]. Besides, the minimal inhibitory concentration (MIC) against Macrophomina phaseolina came to 85 µg/mL (≈ 170 µM); against Fusarium oxysporum, 30 µg/mL (≈ 59.9 µM). For the same compound, the inhibition zone (IZ) with Staphylococcus aureus [2] was determined as 9 mm; in the assay with Staphylococcus aureus [3], 18 mm; in the assay with Bacillus subtilis [4] it was 24 mm; in the assay with Staphylococcus aureus [5], 26 mm; in the assay with Klebsiella pneumoniae [6], 17 mm; in the assay with Bacillus subtilis [7], 12 mm. Besides, the inhibition zone (IZ) with Klebsiella pneumoniae [8] came to 10 mm; in the assay on Pseudomonas aeruginosa [9], 13 mm; in the assay with Bacillus subtilis [10], 9 mm; in the assay on Pseudomonas aeruginosa [13], 25 mm; in the assay on Klebsiella pneumoniae [14] it was 24 mm; with Bacillus subtilis [15], 20 mm. Further, the inhibition zone (IZ) turned out to be 12 mm in the assay on Klebsiella pneumoniae [16], 9 mm in the assay with Pseudomonas aeruginosa [17], 18 mm in the assay on Pseudomonas aeruginosa [18] and 13 mm with Staphylococcus aureus [19].

On to `COC(=O)[C@]12Cc3c([nH]c4ccccc34)[C@@H](c3ccc(C)cc3)N1[C@@H]1c3c(ccc4ccccc34)OC[C@@H]1C2`, for which the results for the Activity in assay [1], in [11] and in [12] were 53%, 26% and 87%, respectively. Also, the minimum inhibitory concentration (MIC) in the assay with Macrophomina phaseolina stood at 30 µg/mL (≈ 58.3 µM); in the assay with Fusarium oxysporum, 85 µg/mL (≈ 165 µM). Besides, the inhibition zone (IZ) was 9 mm in the assay on Staphylococcus aureus [2]; 17 mm with Staphylococcus aureus [3]; 20 mm with Bacillus subtilis [4]; 19 mm in the assay with Staphylococcus aureus [5]; 17 mm in the assay with Klebsiella pneumoniae [6]; 14 mm in the assay on Bacillus subtilis [7]. Also, the inhibition zone (IZ) in the assay on Klebsiella pneumoniae [8] amounted to 9 mm; in the assay on Pseudomonas aeruginosa [9], 14 mm; with Bacillus subtilis [10], 9 mm; in the assay on Pseudomonas aeruginosa [13], 20 mm; with Klebsiella pneumoniae [14], 21 mm; in the assay on Bacillus subtilis [15], 16 mm. The inhibition zone (IZ) in the assay with Klebsiella pneumoniae [16] turned out to be 12 mm; with Pseudomonas aeruginosa [17], 8 mm; with Pseudomonas aeruginosa [18], 17 mm; with Staphylococcus aureus [19] it was 12 mm.

For `COC(=O)[C@@]1(Cc2c[nH]c3ccccc23)C[C@H]2COc3ccccc3[C@H]2N1`, the Activity stood at 51% in assay [1], 29% in [11] and 64% in [12]. Besides, the minimal inhibitory concentration (MIC) against Macrophomina phaseolina was found to be 60 µg/mL (≈ 166 µM); in the assay with Fusarium oxysporum it was 75 µg/mL (≈ 207 µM). The inhibition zone (IZ) with Staphylococcus aureus [2] is 10 mm; with Staphylococcus aureus [3] it was 20 mm; in the assay on Bacillus subtilis [4] it was 26 mm; with Staphylococcus aureus [5], 23 mm; in the assay on Klebsiella pneumoniae [6], 21 mm; in the assay on Bacillus subtilis [7], 15 mm. Also, the inhibition zone (IZ) in the assay on Klebsiella pneumoniae [8] was 11 mm; with Pseudomonas aeruginosa [9], 15 mm; in the assay on Bacillus subtilis [10], 11 mm; in the assay on Pseudomonas aeruginosa [13], 23 mm; in the assay on Klebsiella pneumoniae [14], 23 mm; in the assay with Bacillus subtilis [15], 20 mm. The inhibition zone (IZ) in the assay with Klebsiella pneumoniae [16] is 15 mm; in the assay on Pseudomonas aeruginosa [17], 10 mm; in the assay on Pseudomonas aeruginosa [18], 21 mm; in the assay with Staphylococcus aureus [19], 15 mm.

For `COC(=O)[C@]12Cc3c([nH]c4ccccc34)[C@@H](c3cccc([N+](=O)[O-])c3)N1[C@@H]1c3c(ccc4ccccc34)OC[C@@H]1C2`, the Activity in assay [1] amounted to 53%; in assay [11] it was 30%; in assay [12], 67%. The figures for the minimum inhibitory concentration (MIC) in the assay on Macrophomina phaseolina and against Fusarium oxysporum were 90 µg/mL (≈ 165 µM) and 35 µg/mL (≈ 64.2 µM), respectively. For the same compound, the inhibition zone (IZ) with Staphylococcus aureus [2] stood at 19 mm; in the assay on Staphylococcus aureus [3] it was 24 mm; in the assay with Bacillus subtilis [4], 29 mm; in the assay with Staphylococcus aureus [5], 28 mm; with Klebsiella pneumoniae [6], 22 mm; in the assay on Bacillus subtilis [7], 19 mm. Further, the inhibition zone (IZ) was found to be 13 mm in the assay with Klebsiella pneumoniae [8]; 20 mm in the assay with Pseudomonas aeruginosa [9]; 12 mm in the assay on Bacillus subtilis [10]; 30 mm with Pseudomonas aeruginosa [13]; 27 mm in the assay with Klebsiella pneumoniae [14]; 24 mm with Bacillus subtilis [15]. Besides, the inhibition zone (IZ) with Klebsiella pneumoniae [16] was 18 mm; with Pseudomonas aeruginosa [17], 14 mm; in the assay with Pseudomonas aeruginosa [18] it was 24 mm; in the assay on Staphylococcus aureus [19], 20 mm.

With `COC(=O)[C@@]1(Cc2c[nH]c3ccccc23)C[C@H]2COc3ccc4ccccc4c3[C@H]2N1`, the Activity in assay [1] worked out at 52%; in [11], 33%; in assay [12] it was 66%. Besides, the values for the MIC against Macrophomina phaseolina and in the assay on Fusarium oxysporum were 60 µg/mL (≈ 145 µM) and 85 µg/mL (≈ 206 µM), respectively. In addition, the inhibition zone (IZ) with Staphylococcus aureus [2] worked out at 9 mm; in the assay with Staphylococcus aureus [3], 18 mm; with Bacillus subtilis [4] it was 24 mm; with Staphylococcus aureus [5], 24 mm; with Klebsiella pneumoniae [6] it was 20 mm; with Bacillus subtilis [7] it was 15 mm. For the same compound, the inhibition zone (IZ) amounted to 10 mm in the assay on Klebsiella pneumoniae [8]; 14 mm with Pseudomonas aeruginosa [9]; 10 mm with Bacillus subtilis [10]; 21 mm in the assay on Pseudomonas aeruginosa [13]; 23 mm in the assay with Klebsiella pneumoniae [14]; 19 mm in the assay with Bacillus subtilis [15]. Moreover, the inhibition zone (IZ) turned out to be 14 mm in the assay with Klebsiella pneumoniae [16], 9 mm in the assay on Pseudomonas aeruginosa [17], 20 mm in the assay on Pseudomonas aeruginosa [18] and 13 mm in the assay with Staphylococcus aureus [19].
